Measurements from ChEMBL document CHEMBL1909494, “Synthesis and structure-activity relationship studies of 4-arylthiosemicarbazides as topoisomerase IV inhibitors with Gram-positive antibacterial activity. Search for molecular basis of antibacterial activity of thiosemicarbazides” (Eur J Med Chem, 2011).
pIC50: −log10 of the molar value. Values after ≈ are worked out from the molar mass of the structure shown. Active and inactive are the calls of the source. The rule behind the calls is not given here.

What was measured:
Micrococcus luteus [1] = assay: Antibacterial activity against Micrococcus luteus ATCC 10240 by agar dilution method; format: functional
Staphylococcus aureus [2] = assay: Antibacterial activity against Staphylococcus aureus NCTC 4163 by agar dilution method; format: functional
Micrococcus luteus [3] = assay: Antibacterial activity against Micrococcus luteus ATCC 9341 by agar dilution method; format: functional
Bacillus cereus = assay: Antibacterial activity against Bacillus cereus ATCC 11778 by agar dilution method; format: functional
Bacillus subtilis = assay: Antibacterial activity against Bacillus subtilis ATCC 6633 by agar dilution method; format: functional
Staphylococcus aureus [4] = assay: Antibacterial activity against Staphylococcus aureus ATCC 29213 by agar dilution method; format: functional
Staphylococcus aureus [5] = assay: Antibacterial activity against Staphylococcus aureus ATCC 6538 by agar dilution method; format: functional
Staphylococcus aureus [6] = assay: Antibacterial activity against Staphylococcus aureus ATCC 25923 by agar dilution method; format: functional
[7] = system: Staphylococcus epidermidis; assay: Antibacterial activity against Staphylococcus epidermidis ATCC 12228 by agar dilution method; format: functional
[8] = (§1) Inhibition of Staphylococcus aureus topoisomerase 4 assessed as inhibition of decatenation of kDNA after 1 hr by agarose gel electrophoresis
How it was run: (§2)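 kDNA was incubated with 1 unit of topoisomerase IV in decatenation assay buffer with varying compound concentrations at 37 °C for 1 h. Reactions were stopped with 2x STOP buffer plus chloroform/iso-amyl alcohol and run on a 1% agarose gel in TAE for 1.5 h at 80 V, then stained with ethidium bromide. IC50 was the concentration preventing 50% conversion of kDNA to decatenated minicircles, derived from gel densitometry.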

Staphylococcus aureus [9] = assay: as §1; how it was run: as §2
[10] = molecular target: DNA gyrase (Staphylococcus aureus) (UniProt P0A0K8+P20831); assay: Inhibition of Staphylococcus aureus gyrase using […] DNA as substrate after 1 hr by agarose gel electrophoresis; format: protein-complex assay; settings: in the assay text read “relaxed” for “supercoiled”
How it was run: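 The enzyme was incubated in the manufacturer's supercoiling assay buffer with varying compound concentrations at 37 °C for 1 h. Samples were run on a 1% agarose gel in TAE for 3 h at 50 V, stained with ethidium bromide and viewed under UV.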

SMILES	MIC (Micrococcus luteus [1]) [µg/mL]	MIC (Staphylococcus aureus [2]) [µg/mL]	MIC (Micrococcus luteus [3]) [µg/mL]	MIC (Bacillus cereus) [µg/mL]	MIC (Bacillus subtilis) [µg/mL]	MIC (Staphylococcus aureus [4]) [µg/mL]	MIC (Staphylococcus aureus [5]) [µg/mL]	MIC (Staphylococcus aureus [6]) [µg/mL]	MIC [7] [µg/mL]	pIC50 [8]	inhibition (Staphylococcus aureus [9])	inhibition [10]
Cc1nnsc1C(=O)NNC(=S)Nc1cc(F)ccc1F	200 (≈ 607 µM)	400 (≈ 1210 µM)	100 (≈ 304 µM)	400 (≈ 1210 µM)	200 (≈ 607 µM)	400 (≈ 1210 µM)	400 (≈ 1210 µM)	200 (≈ 607 µM)	400 (≈ 1210 µM)	–	–	–
O=C(O)c1cn(C2CC2)c2cc(N3CCNCC3)c(F)cc2c1=O [CIPROFLOXACIN]	2 (≈ 6.04 µM)	0.5 (≈ 1.51 µM)	4 (≈ 12.1 µM)	1 (≈ 3.02 µM)	< 0.125	0.5 (≈ 1.51 µM)	0.5 (≈ 1.51 µM)	0.5 (≈ 1.51 µM)	0.5 (≈ 1.51 µM)	–	–	–
Cc1nnsc1C(=O)NNC(=S)Nc1cccc(F)c1	100 (≈ 321 µM)	200 (≈ 642 µM)	200 (≈ 642 µM)	400 (≈ 1280 µM)	400 (≈ 1280 µM)	400 (≈ 1280 µM)	400 (≈ 1280 µM)	200 (≈ 642 µM)	400 (≈ 1280 µM)	–	–	–
O=C(NNC(=S)Nc1ccccc1Br)c1cc2ccccc2[nH]1	100 (≈ 257 µM)	200 (≈ 514 µM)	100 (≈ 257 µM)	200 (≈ 514 µM)	200 (≈ 514 µM)	100 (≈ 257 µM)	200 (≈ 514 µM)	100 (≈ 257 µM)	200 (≈ 514 µM)	–	–	–
Cc1nnsc1C(=O)NNC(=S)Nc1ccccc1C(F)(F)F	200 (≈ 553 µM)	100 (≈ 277 µM)	200 (≈ 553 µM)	400 (≈ 1110 µM)	200 (≈ 553 µM)	200 (≈ 553 µM)	400 (≈ 1110 µM)	50 (≈ 138 µM)	200 (≈ 553 µM)	–	–	–
Cc1nnsc1C(=O)NNC(=S)Nc1ccccc1	200 (≈ 682 µM)	400 (≈ 1360 µM)	100 (≈ 341 µM)	400 (≈ 1360 µM)	400 (≈ 1360 µM)	400 (≈ 1360 µM)	400 (≈ 1360 µM)	400 (≈ 1360 µM)	400 (≈ 1360 µM)	–	–	–
Cc1nnsc1C(=O)NNC(=S)Nc1ccc(F)cc1	100 (≈ 321 µM)	400 (≈ 1280 µM)	100 (≈ 321 µM)	200 (≈ 642 µM)	200 (≈ 642 µM)	400 (≈ 1280 µM)	400 (≈ 1280 µM)	200 (≈ 642 µM)	200 (≈ 642 µM)	–	–	–
Cc1nnsc1C(=O)NNC(=S)Nc1ccc(Cl)cc1Cl	100 (≈ 276 µM)	100 (≈ 276 µM)	100 (≈ 276 µM)	100 (≈ 276 µM)	100 (≈ 276 µM)	100 (≈ 276 µM)	100 (≈ 276 µM)	100 (≈ 276 µM)	100 (≈ 276 µM)	–	–	–
Cc1nnsc1C(=O)NNC(=S)Nc1ccc(Br)cc1	100 (≈ 269 µM)	200 (≈ 537 µM)	50 (≈ 134 µM)	100 (≈ 269 µM)	100 (≈ 269 µM)	200 (≈ 537 µM)	200 (≈ 537 µM)	100 (≈ 269 µM)	200 (≈ 537 µM)	3.39	–	–

More lines, in order of falling MIC (Micrococcus luteus [1]), values ahead:

MIC (Micrococcus luteus [1]) [µg/mL]	MIC (Staphylococcus aureus [2]) [µg/mL]	MIC (Micrococcus luteus [3]) [µg/mL]	MIC (Bacillus cereus) [µg/mL]	MIC (Bacillus subtilis) [µg/mL]	MIC (Staphylococcus aureus [4]) [µg/mL]	MIC (Staphylococcus aureus [5]) [µg/mL]	MIC (Staphylococcus aureus [6]) [µg/mL]	MIC [7] [µg/mL]	pIC50 [8]	inhibition (Staphylococcus aureus [9])	inhibition [10]	SMILES
100 (≈ 305 µM)	200 (≈ 609 µM)	100 (≈ 305 µM)	200 (≈ 609 µM)	100 (≈ 305 µM)	200 (≈ 609 µM)	200 (≈ 609 µM)	100 (≈ 305 µM)	200 (≈ 609 µM)	–	–	–	O=C(NNC(=S)Nc1ccccc1F)c1cc2ccccc2[nH]1
50 (≈ 141 µM)	50 (≈ 141 µM)	50 (≈ 141 µM)	50 (≈ 141 µM)	50 (≈ 141 µM)	50 (≈ 141 µM)	50 (≈ 141 µM)	50 (≈ 141 µM)	50 (≈ 141 µM)	4.85	–	–	O=C(NNC(=S)Nc1ccc([N+](=O)[O-])cc1)c1cc2ccccc2[nH]1
50 (≈ 148 µM)	100 (≈ 296 µM)	100 (≈ 296 µM)	100 (≈ 296 µM)	100 (≈ 296 µM)	200 (≈ 591 µM)	100 (≈ 296 µM)	100 (≈ 296 µM)	100 (≈ 296 µM)	–	inactive	inactive	Cc1nnsc1C(=O)NNC(=S)Nc1ccc([N+](=O)[O-])cc1
50 (≈ 153 µM)	100 (≈ 305 µM)	100 (≈ 305 µM)	50 (≈ 153 µM)	50 (≈ 153 µM)	50 (≈ 153 µM)	100 (≈ 305 µM)	50 (≈ 153 µM)	50 (≈ 153 µM)	–	–	–	Cc1nnsc1C(=O)NNC(=S)Nc1ccc(Cl)cc1
25 (≈ 76.1 µM)	100 (≈ 305 µM)	50 (≈ 152 µM)	100 (≈ 305 µM)	100 (≈ 305 µM)	100 (≈ 305 µM)	100 (≈ 305 µM)	100 (≈ 305 µM)	100 (≈ 305 µM)	–	–	–	O=C(NNC(=S)Nc1ccc(F)cc1)c1cc2ccccc2[nH]1
25 (≈ 72.2 µM)	100 (≈ 289 µM)	100 (≈ 289 µM)	100 (≈ 289 µM)	100 (≈ 289 µM)	200 (≈ 577 µM)	100 (≈ 289 µM)	100 (≈ 289 µM)	100 (≈ 289 µM)	3.53	–	–	O=C(NNC(=S)Nc1ccc(F)cc1F)c1cc2ccccc2[nH]1
